Values after ≈ are worked out from the molar mass of the structure shown. Bounds are passed on as bounds.

Data set [1] deals with Plasmodium falciparum. Description: (§1) Inhibitory concentration against Plasmodium falciparum K1 infected erythrocytes. The format is functional.
The subject of data set [2] is Plasmodium falciparum. Description: Inhibitory concentration against Plasmodium falciparum D6 infected erythrocytes. The format is functional, organism-based.
The subject of data set [3] is Plasmodium falciparum. The data set is described as follows: Inhibitory concentration against Plasmodium falciparum W2 infected erythrocytes. The format is functional, organism-based.
In data set [4] the test system is Plasmodium falciparum. Description: Inhibitory concentration IC50 against Plasmodium falciparum K1 by [3H]hypoxanthine uptake over 24 hr. The format is functional, organism-based. In a few lines: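 K1 strain of P. falciparum (chloroquine- and pyrimethamine-resistant) in infected erythrocyte suspensions at 0.5% initial parasitemia, exposed to drug for 24 h at 37 °C. Read-out is [3H]hypoxanthine incorporation into parasites. IC50 is the concentration giving 50% inhibition relative to untreated controls.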

A further data set has as its system Jurkat. Description: Concentration required to reduce growth of human jurkat leukemia cells to 50% of control cultures, determined using a 72 hr continuous exposure. The format is functional, cell-based. In a few lines:
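Human Jurkat leukemia cells given continuous drug exposure for 72 h, then counted on a hemocytometer. IC50 is the concentration that cuts cell growth to 50% of untreated controls. Values are means of at least two independent determinations, with variation typically ±15%.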

A short description of data set [5]: In vitro therapeutic index value is the ratio between IC50 values of [J] and [P]. The format is cell-based. The following applies: human, Jurkat cells; read-out: TI.
The test system of data set [6] is Plasmodium falciparum. The data set is described as §1. The format is functional, organism-based. In short, it runs like this: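 Chloroquine- and pyrimethamine-resistant K1 strain in infected erythrocyte suspensions (0.5% initial parasitemia), exposed to drug for 24 h at 37 °C. Read-out: [3H]hypoxanthine incorporation into parasites. IC50 in μM is the concentration that reduces incorporation to 50% of untreated controls.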

Data set [7] has as its target T1, DNA topoisomerase 2 (Plasmodium falciparum K1) (UniProt P41001).
T1 sequence (whole entry): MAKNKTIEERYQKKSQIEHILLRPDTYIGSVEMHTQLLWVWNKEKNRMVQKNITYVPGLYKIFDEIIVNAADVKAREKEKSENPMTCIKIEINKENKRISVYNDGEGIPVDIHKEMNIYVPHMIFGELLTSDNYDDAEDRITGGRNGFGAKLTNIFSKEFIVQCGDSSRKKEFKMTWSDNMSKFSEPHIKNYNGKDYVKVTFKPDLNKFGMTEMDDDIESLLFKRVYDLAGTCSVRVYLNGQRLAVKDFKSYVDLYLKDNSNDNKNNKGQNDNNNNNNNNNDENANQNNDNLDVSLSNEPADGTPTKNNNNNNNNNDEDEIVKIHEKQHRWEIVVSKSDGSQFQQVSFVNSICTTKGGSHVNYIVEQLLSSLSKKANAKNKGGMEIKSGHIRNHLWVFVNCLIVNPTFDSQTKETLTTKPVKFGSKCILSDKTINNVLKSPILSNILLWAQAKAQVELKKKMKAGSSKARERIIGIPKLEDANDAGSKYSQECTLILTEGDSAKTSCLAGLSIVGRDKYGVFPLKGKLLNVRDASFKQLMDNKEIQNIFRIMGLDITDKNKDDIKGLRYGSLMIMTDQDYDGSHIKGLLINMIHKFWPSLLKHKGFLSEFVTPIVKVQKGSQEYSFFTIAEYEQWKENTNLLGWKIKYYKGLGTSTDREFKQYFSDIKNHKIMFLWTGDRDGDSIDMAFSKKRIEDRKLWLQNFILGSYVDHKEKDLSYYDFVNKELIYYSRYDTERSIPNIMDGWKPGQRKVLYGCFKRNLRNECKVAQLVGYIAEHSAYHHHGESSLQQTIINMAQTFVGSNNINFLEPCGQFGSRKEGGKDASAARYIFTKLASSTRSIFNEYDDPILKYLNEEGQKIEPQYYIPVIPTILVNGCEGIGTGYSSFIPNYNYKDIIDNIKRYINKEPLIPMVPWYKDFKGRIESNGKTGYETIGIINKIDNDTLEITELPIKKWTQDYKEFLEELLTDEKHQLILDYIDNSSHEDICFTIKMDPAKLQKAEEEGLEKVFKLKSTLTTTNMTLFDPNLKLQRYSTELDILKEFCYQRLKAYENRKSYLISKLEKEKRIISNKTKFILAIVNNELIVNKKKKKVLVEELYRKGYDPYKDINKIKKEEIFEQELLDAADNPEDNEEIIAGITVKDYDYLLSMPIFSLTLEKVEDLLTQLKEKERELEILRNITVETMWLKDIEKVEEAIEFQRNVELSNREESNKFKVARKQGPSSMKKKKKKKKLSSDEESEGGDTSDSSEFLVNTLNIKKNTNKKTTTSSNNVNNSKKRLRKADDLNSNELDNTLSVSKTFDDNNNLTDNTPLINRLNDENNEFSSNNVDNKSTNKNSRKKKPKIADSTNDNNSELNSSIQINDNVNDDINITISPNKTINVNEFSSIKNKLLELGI
Description: Minimum inhibitory concentration required to completely inhibit topoisomerase II activity from Plasmodium falciparum was determined using P4 DNA […] assay.

In data set [8] the target is DNA topoisomerase II (Homo sapiens) (UniProt P11388+Q02880). The data set is described as follows: Minimum inhibitory concentration required to completely inhibit topoisomerase II activity from jurkat human leukemia cells was determined using P4 DNA unknotting assay. In a few lines: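 Enzyme is a partially purified topoisomerase II extract from midlog Jurkat cells, made by sonication in Tris pH 8/KCl/MgCl2/EGTA buffer with protease inhibitors, then PEG/KCl precipitation. Extract is diluted to a set P4 DNA unknotting activity. Proteinase K method scores unknotting and linearization of phage P4 DNA on 0.7% agarose gels stained with ethidium bromide. MIC is the concentration giving complete inhibition.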

Data set [9] deals with Plasmodium falciparum. The data set is described as follows: Minimum inhibitory concentration (IC90) against Plasmodium falciparum K1 infected erythrocytes.
Data set [10] deals with Plasmodium falciparum. Described as above. The source holds these as a separate data set.

For the compound `COc1ccc2nc3cc(Cl)ccc3c(Nc3cc(CN4CCCC4)c(O)c(CN4CCCC4)c3)c2n1` [PYRONARIDINE], the IC50 (commonly the concentration that gives 50% inhibition) in the data set with Plasmodium falciparum [1] stood at 27 nM; in the data set with Plasmodium falciparum [2] it was 1 nM; in the data set with Plasmodium falciparum [3] it was 0.8 nM; in the data set with Plasmodium falciparum [4], 2.7 nM; in the data set with Jurkat, 4000 nM. Moreover, the selectivity ratio in data set [5] was found to be 1480.

Turning to `CN(C)Cc1ccc(Nc2c3ccc(N)cc3nc3cc(N)ccc23)cc1`, the IC50 was 40 nM in the data set on Plasmodium falciparum [6]; 113 nM in the data set with Plasmodium falciparum [2]; 277 nM in the data set with Plasmodium falciparum [3]; 40 nM in the data set with Plasmodium falciparum [4]; over 20000 nM with Jurkat. The MIC came out at 50 µM (≈ 17.9 µg/mL) in data set [7] and 20 µM (≈ 7.15 µg/mL) in data set [8]. Also, in data set [5], the selectivity ratio was over 500.

In the case of `C=C[C@H]1CN2CC[C@H]1C[C@H]2[C@H](O)c1ccnc2ccc(OC)cc12` [QUININE], in the data set on Plasmodium falciparum [9], the IC90 (usually the point of the concentration-response curve where the effect stands at 90%) turned out to be 300 nM. In addition, the results for the IC50 in the data set with Plasmodium falciparum [2] and with Plasmodium falciparum [3] were 48 nM and 100 nM, respectively.

Consider `CN(C)c1ccc(Nc2c3ccc(N)cc3nc3cc(N)ccc23)cc1`, for which the IC50 with Plasmodium falciparum [6] came out at 34 nM; in the data set with Plasmodium falciparum [2], 63 nM; in the data set on Plasmodium falciparum [3], 118 nM; in the data set on Plasmodium falciparum [4] it was 34 nM; in the data set with Jurkat, 6000 nM. Besides, the MIC is 12.5 µM (≈ 4.29 µg/mL) in data set [7] and 20 µM (≈ 6.87 µg/mL) in data set [8]. Also, the selectivity ratio in data set [5] amounted to 176.

On to `C[C@@H]1CC[C@H]2[C@@H](C)C(=O)O[C@@H]3O[C@@]4(C)CC[C@@H]1[C@]32OO4` [ARTEMISININ], for which the IC50 in the data set on Plasmodium falciparum [2] is 13 nM; in the data set on Plasmodium falciparum [3], 12 nM.

Regarding `Nc1ccc2c(Nc3ccc(O)cc3)c3ccc(N)cc3nc2c1`, the values for the MIC in data set [7] and in [8] were 6 µM (≈ 1.9 µg/mL) and 20 µM (≈ 6.33 µg/mL), respectively. The IC50 with Plasmodium falciparum [4] came to 50 nM; in the data set on Jurkat, 10000 nM. The selectivity ratio in [5] was determined as 200.

In the case of `Nc1ccc(Nc2c3ccc(N)cc3nc3cc(N)ccc23)cc1`, the IC50 in the data set on Plasmodium falciparum [6] was determined as 25 nM; in the data set with Plasmodium falciparum [2], 33 nM; in the data set on Plasmodium falciparum [3] it was 37 nM; with Plasmodium falciparum [4], 25 nM; with Jurkat, 15000 nM. The MIC in data set [7] came out at 10 µM (≈ 3.15 µg/mL); in data set [8], 20 µM (≈ 6.31 µg/mL). In addition, in data set [5], the selectivity ratio was determined as 600.

On to `[N-]=[N+]=Nc1ccc2c(Nc3ccc(C(N)=O)cc3)c3ccc(N=[N+]=[N-])cc3nc2c1`, for which the MIC in data set [7] is 50 µM (≈ 19.8 µg/mL); in data set [8], over 100 µM. For the same compound, the IC50 in the data set with Plasmodium falciparum [4] turned out to be 60 nM; in the data set on Jurkat, 1500 nM. In [5], the selectivity ratio was 25.

Compound `OC(c1cc(C(F)(F)F)nc2c(C(F)(F)F)cccc12)C1CCCCN1` (stereo not drawn) [MEFLOQUINE] showed an IC90 with Plasmodium falciparum [10] of 70 nM. In the data set with Plasmodium falciparum [2], this compound gave an IC50 of 17 nM.

Turning to `COc1ccc(Nc2c3ccc(N)cc3nc3cc(N)ccc23)cc1`, the figures for the MIC in [7] and in data set [8] were 6 µM (≈ 1.98 µg/mL) and 20 µM (≈ 6.61 µg/mL), respectively. Moreover, the values for the IC50 in the data set on Plasmodium falciparum [4] and in the data set on Jurkat were 150 nM and 4000 nM, respectively. Besides, the selectivity ratio in data set [5] stood at 27.

Consider `CCN(CC)CCCC(C)Nc1ccnc2cc(Cl)ccc12` (stereo not drawn) [CHLOROQUINE], for which, in the data set with Plasmodium falciparum [1], 250 nM corresponded to half-maximal inhibition (IC50).

The record behind these values is ChEMBL document CHEMBL1127825, “Synthesis and in vitro evaluation of 9-anilino-3,6-diaminoacridines active against a multidrug-resistant strain of the malaria parasite Plasmodium falciparum” (J Med Chem, 1994).
